Test results reported in publication PMC11359625 (ACS Omega, 2024).
Converted amounts (≈) assume the structure as drawn. Where two headings read alike, the source gives them in different places.

Tests used:
AR [1] = settings: cited from earlier work
[2] = molecular target: Recombinant human aldose reductase (Homo sapiens, UniProt P15121); test: AR activity assay; format: biochemical
PTP1B [3] = molecular target: T1, PTP1B (Homo sapiens, UniProt P18031); test: Kinetic study, Lineweaver–Burk plot, PTP1B; format: biochemical; settings: alkannin 0-20 μM
T1 sequence (P18031 1-435): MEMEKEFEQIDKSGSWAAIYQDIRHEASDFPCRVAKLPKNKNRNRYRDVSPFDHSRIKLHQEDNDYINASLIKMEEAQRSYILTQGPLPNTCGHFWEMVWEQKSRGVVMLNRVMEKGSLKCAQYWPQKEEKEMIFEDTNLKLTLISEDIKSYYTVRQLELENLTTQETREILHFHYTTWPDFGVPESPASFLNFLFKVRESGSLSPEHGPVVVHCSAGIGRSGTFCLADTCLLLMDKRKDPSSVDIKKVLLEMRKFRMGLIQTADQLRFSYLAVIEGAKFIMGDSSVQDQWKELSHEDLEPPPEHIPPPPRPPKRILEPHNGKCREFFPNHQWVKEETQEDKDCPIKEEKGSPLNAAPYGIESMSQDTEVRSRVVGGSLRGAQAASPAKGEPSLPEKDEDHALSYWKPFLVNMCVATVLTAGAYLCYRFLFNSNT
Method in brief: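 Recombinant human PTP1B (0.5 units in PTP1B reaction buffer) preincubated with the test compound at several concentrations for 10 min at 37 °C. pNPP substrate then added and incubated 15 min at 37 °C; reaction stopped with 10 M NaOH and read at 405 nm. Inhibition type taken from a Lineweaver–Burk plot; mean ± SEM, triplicate experiments.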

[4] = test system: PTP1B mRNA in IR-HepG2 cells; test: PTP1B mRNA expression by real-time qPCR; format: cell-based
IR-HepG2 cells = test: 2-NBDG glucose uptake in insulin-resistant HepG2 cells; format: cell-based; settings: 24 h treatment, concentration-dependent
Method in brief: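 Insulin resistance induced in confluent HepG2 (5 × 10³ cells/well; MEM, 10% FBS, 37 °C, 5% CO2) with 1 μM insulin for 24 h. Test compound added at several concentrations below 50 μM for 24 h, then 1 μM insulin for 30 min and 50 μM 2-NBDG for 30 min. Cells washed with ice-cold PBS; fluorescence read at ex 485/em 528 nm. Uptake expressed relative to untreated normal HepG2 (100%); mean ± SEM, triplicate.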

HepG2 cells [5] = settings: up to 40 μM; ref Xue et al.; cited from earlier work
AR [6] = molecular target: AR (Homo sapiens, UniProt P15121); test: Kinetic study, Lineweaver–Burk plot, AR; format: biochemical; settings: alkannin 0-20 μM
Method in brief: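 Recombinant human aldose reductase in 0.05 M sodium phosphate, pH 6.2, with 0.3 mM NADPH and DL-glyceraldehyde substrate, at several test-compound concentrations. Activity followed as the fall in NADPH absorbance at 340 nm over 4 min. Inhibition type assigned from a Lineweaver–Burk double-reciprocal plot; mean ± SEM of triplicate experiments.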

C57BL/KsJ-db/db mice = settings: 20 and 40 mg/kg body weight; cited from earlier work
HepG2 cells [7] = test: MTT cytotoxicity assay; format: cell-based; settings: up to 50 μM, 24 h
Method in brief: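 Normal HepG2 cells seeded at 5 × 10³ cells/well and grown 24 h. Test compound in DMSO added at […] for 24 h. MTT then added, and absorbance used to calculate percent cell viability.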

PTP1B [8] = molecular target: T1, PTP1B; test: PTP1B inhibitory activity with pNPP substrate; format: biochemical
polyol pathway = settings: cited from earlier work
human lens AR = settings: at a dose of 5 μM; cited from earlier work
AR [9] = settings: cited from earlier work; remark: listed apart in the source
PTP1B [10] = settings: cited from earlier work
human recombinant AR = settings: cited from earlier work
AR [11] = settings: read-out: IC50 AR inhibition; in vitro; cited from earlier work
PTP1B [12] = settings: cited from earlier work; remark: listed apart in the source

With `O=C1C=C(O)C(=O)C=C1O` [2,5-dihydroxy-p-benzoquinone] as the compound, how does the “manner of AR inhibition” value (AR [1]) read?
Its value is “noncompetitive”.

With `CC(C)=CC[C@H](O)C1=CC(=O)c2c(O)ccc(O)c2C1=O` [Alkannin] as the compound, how does the IC50 [2] read?
The IC50 was 22.8 µM.

And the “type of inhibition of PTP1B” value (PTP1B [3])?
The value was “mixed-inhibition”.

What about the “PTP1B mRNA expression” value [4] of the same compound?
The value was “significantly reduced”.

And the “insulin-stimulated 2-NBDG uptake” value (IR-HepG2 cells)?
Its value is “significantly enhanced”.

What about the “effect in HepG2 cells pretreated with palmitic acid” value (HepG2 cells [5]) of the same compound?
The value was “protective role”.

And the “type of inhibition of AR” value (AR [6])?
Its value is “mixed-inhibition”.

What about the “effect on liver injury and inflammation in diabetic mice” value (C57BL/KsJ-db/db mice) of the same compound?
The value was “protective role”.

And the “cytotoxicity on normal HepG2 cells (MTT)” value (HepG2 cells [7])?
The value was “insignificant cytotoxicity”.

And the IC50 (PTP1B [8])?
The IC50 was 19.5 µM.

For `O=c1c(O)c(-c2ccc(O)c(O)c2)oc2cc(O)cc(O)c12` [Quercetin], which “reduction in the accumulation of xylitol” value (polyol pathway) is on record?
The value was 80%.

And the “inhibition of human lens AR” value (human lens AR)?
Its value is 50%.

And the AR inhibition (AR [9]; at a dose of 10 μM)?
The AR inhibition was 95%.

And the “manner of AR inhibition” value (AR [9])?
Its value is “noncompetitive”.

With `Cc1cc2c3c(c1)-c1c(O)cc(-c4cc5ccc(O)cc5o4)cc1OC3(c1ccc(O)cc1O)Oc1cc(O)ccc1-2` (stereo not drawn) [albanol B] as the compound, how does the “type of PTP1B enzyme inhibition” value (PTP1B [10]) read?
The value was “mixed-type”.

Which results are given for `COc1cc(/C=C/C(=O)CC(=O)/C=C/c2ccc(O)c(OC)c2)ccc1O` [curcumin]?
manner of inhibition of human recombinant AR (human recombinant AR): noncompetitive; IC50 (AR [11]): 6.8 µM

Which “type of PTP1B enzyme inhibition” value (PTP1B [10]) does the source give for `CC(C)=CCc1c(-c2ccc(O)cc2O)oc2c([C@H]3C=C(C)C[C@@H](c4ccc(O)cc4O)[C@@H]3C(=O)c3ccc(O)cc3O)c(O)cc(O)c2c1=O` [kuwanon G] here?
The value was “mixed-type”.

For `CC1=C[C@H]2c3c(O)cc(-c4cc5ccc(O)cc5o4)cc3O[C@@]3(c4ccc(O)cc4O)Oc4cc(O)ccc4[C@H](C1)[C@@H]23` [mulberrofuran G], which “type of PTP1B enzyme inhibition” value (PTP1B [10]) is on record?
Its value is “mixed-type”.

For `O=C(O)[C@H]1O[C@@H](Oc2c(-c3cc(O)c(O)c(O)c3)oc3cc(O)cc(O)c3c2=O)[C@H](O)[C@@H](O)[C@@H]1O` [myricetin-3-O-β-Dglucuronide], which “IC50 PTP1B inhibitory activity” value (PTP1B [12]) is on record?
The value was 9.47 ± 3.31 µg/mL (≈ 19.2 µM).

Which “IC50 PTP1B inhibitory activity” value (PTP1B [12]) does the source give for `O=C(O)[C@H]1O[C@@H](Oc2c(-c3ccc(O)c(O)c3)oc3cc(O)cc(O)c3c2=O)[C@H](O)[C@@H](O)[C@@H]1O` [quercetin-3-O-β-D-glucuronide] here?
The value was 7.39 ± 1.15 µg/mL (≈ 15.4 µM).
